Measurements as given in publication PMC8920403 (Drug Delivery, 2022).

Experiments:
VEGF-A = test: ELISA of VEGF-A in cornea of alkali burn CNV mice; assay type: in vivo, BALB/c mice; conditions: dexamethasone eye drops, days 3 and 7, P < 0.05
Procedure, shortened: (§1)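 Alkali-burn CNV mice (0.1 M NaOH, 20 s) were given saline, test-compound lipid carrier or dexamethasone drops, 5 μL twice daily. On days 3 and 7, five mice per group were killed. Corneas were weighed, frozen at −80 °C, thawed at 4 °C for 0.5 h and minced. Tissue was extracted in 100 μL RIPA on ice for 1.5 h and spun at 12,000 rpm, 4 °C, 5 min. ELISA absorbance was read at 450 nm and normalised to BCA total protein. Mean ± SD; one-way ANOVA, with t test for pairs.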

PDGF-AB = test: ELISA of PDGF-AB in cornea of alkali burn CNV mice; assay type: in vivo, BALB/c mice; conditions: dexamethasone eye drops, days 3 and 7, P < 0.05
Procedure, shortened: as §1

neovascular corneal area = conditions: topical solution 0.05 mg/mL SRB and 0.07 mg/mL DMSO; ref Yildirim et al., 2020; cited from earlier work
endothelial cells = conditions: at a dose of 7.5 µg/mL (0.1–100 µg/mL studied); ref Thiele et al., 2013; cited from earlier work
[1] = system: corneal neovascularization (CNV); test: Alkali burn injury induced CNV in mice; assay type: in vivo, BALB/c mice; conditions: SRB-NLC 0.0125-0.05%, fluorescein staining
Procedure, shortened: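 Male BALB/c mice (20–25 g) were anaesthetised with 1% sodium pentobarbital i.p. (80 mg/kg) plus 0.4% oxybuprocaine drops. 2 μL of 0.1 M NaOH on filter paper was applied to the right central cornea for 20 s, then rinsed with 20 mL saline. Groups of 16 received saline, test-compound lipid carrier (0.05, 0.025 or 0.0125%) or dexamethasone drops, 5 μL twice daily for 7 days. On day 7, corneas from three mice per group were fixed in 4% paraformaldehyde for 48 h, paraffin-processed, and 5 µm sagittal sections were H&E stained.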

[2] = Ocular pharmacokinetics in rabbit eyes; assay type: in vivo, New Zealand White rabbits; conditions: after single topical administration; limit of quantitation 0.01 μg/mL
Procedure, shortened: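 Forty-two male New Zealand White rabbits (2.0–2.5 kg) were split into lipid-carrier and suspension groups. Each received a single 50 μL instillation into the lower conjunctival sac of both eyes, with lids held closed for 15 s. At preset times, rabbits were killed with i.v. 4% phenobarbital sodium via the marginal ear vein. After a saline rinse of the ocular surface, aqueous humour was drawn at the limbus with a 26-G needle.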

experimental CNV = conditions: oral administration, dose-dependent; ref Seo et al., 2012; cited from earlier work

Row | Molecule | VEGF-A level in corneal tissue vs saline group (VEGF-A) | PDGF-AB level in corneal tissue vs saline group (PDGF-AB) | Percentage of the neovascular corneal area vs DMSO alone (neovascular corneal area) | Toxic effects on endothelial cells (endothelial cells) | Recovery of corneal epithelial defects after alkali burn injury [1] | SRB levels in the aqueous humor (AH) [2] | Development of experimental CNV (experimental CNV)
1 | Dexamethasone sodium phosphate | significantly lower | significantly lower |  |  |  |  | 
2 | CNC(=O)c1cc(Oc2ccc(NC(=O)Nc3ccc(Cl)c(C(F)(F)F)c3)cc2)ccn1 [SRB, Sorafenib] |  |  | significantly lower | no toxic effects | could effectively promote the recovery of corneal epithelial defects | < 0.01 µg/mL | significantly reduced the development of experimental CNV
